In brackets after ≈: the same amount, converted by molar mass. Activity calls are given as the source filed them. No cut-off for these calls is given here.
How the values were obtained:
[1] = tested on: HL-60; assay: Cytotoxicity against human HL60 cells at 10 ug/mL after 72 hrs by MTT assay
[2] = tested on: HL-60; assay: Cytotoxicity against human HL60 cells after 72 hrs by MTT assay; assay type: functional, cell-based; conditions: HL-60, 72 h
In short: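 HL-60 cells kept in RPMI 1640 with heat-inactivated 10% FBS, penicillin and streptomycin. Seeded at 4 × 10^4 cells/mL and preincubated 24 h at 37 °C in air/CO2 (19:1). Sample added in EtOH-H2O (1:1) to final 0.1-10 µg/mL, vehicle alone in controls. Incubated 72 h more, growth read by modified MTT (Sargent and Taylor). IC50 taken from dose-response curve. Triplicate.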

[3] = tested on: HL-60; assay: Induction of apoptosis in human HL60 cells assessed as caspase-3 activation at 20 ug/ml after 6 hrs; assay type: functional, cell-based
In short: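 HL-60 cells (2 × 10^6) treated 6 h at 37 °C at 0, 10 or 20 µg/mL, with 10 µg/mL etoposide as reference, then lysed on ice. Lysate equivalent to 200 µg protein mixed with reaction buffer containing DEVD-pNA. Incubated 2 h at 37 °C, released pNA read at 405 nm. Mean ± SE of triplicates.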

[4] = tested on: HL-60; assay: Induction of apoptosis in human HL60 cells by morphology study; assay type: functional, cell-based
[5] = tested on: HL-60; assay: Induction of DNA fragmentation in human HL60 cells at 20 ug/ml after 18 hrs by agarose gel electrophoresis; assay type: functional, cell-based
In short: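 HL-60 cells treated 18 h at 37 °C at 0, 10 or 20 µg/mL, with 10 µg/mL etoposide as reference. Genomic DNA extracted from 2 × 10^6 cells by kit with RNase A step. Run on 2% agarose in 40 mM Tris-acetate (pH 7.4) at 50 V for 1 h. Ladder pattern viewed under UV.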

Structure (SMILES) | Activity [1] | IC50 [2] | Activity [4] | also measured
C[C@@H]1CC[C@@]2(OC1)O[C@H]1C[C@H]3[C@@H]4CC[C@@H]5C[C@@H](O[C@@H]6O[C@H](CO)[C@H](O[C@@H]7O[C@H](CO)[C@@H](O)[C@H](O)[C@H]7O)[C@H](O)[C@H]6O[C@@H]6O[C@H](CO)[C@@H](O)[C@H](O)[C@H]6O)[C@@H](O)C[C@]5(C)[C@H]4CC[C@]3(C)[C@H]1[C@@H]2C | inactive |  |  | 
C[C@@H]1CC[C@@]2(OC1)O[C@H]1C[C@H]3[C@@H]4CC[C@@H]5C[C@@H](O[C@@H]6O[C@H](CO)[C@@H](O[C@@H]7O[C@H](CO)[C@@H](O)[C@H](O)[C@H]7O)[C@H](O)[C@H]6O)CC[C@]5(C)[C@H]4CC[C@]3(C)[C@H]1[C@@H]2C |  | 4.9 µg/mL (≈ 6.61 µM) | Active | Activity [3]: Active; Activity [5]: Active
C[C@@H]1CC[C@@]2(OC1)O[C@H]1C[C@H]3[C@@H]4CC[C@@H]5C[C@@H](O[C@@H]6O[C@H](CO)[C@H](O[C@@H]7O[C@H](CO)[C@@H](O)[C@H](O)[C@H]7O[C@@H]7O[C@H](CO)[C@@H](O)[C@H](O)[C@H]7O)[C@H](O)[C@H]6O)CC[C@]5(C)[C@H]4CC[C@]3(C)[C@H]1[C@@H]2C |  | 4.9 µg/mL (≈ 5.43 µM) | Active | Activity [3]: Active
C[C@@H]1CC[C@@]2(OC1)O[C@H]1C[C@H]3[C@@H]4CC[C@@H]5C[C@@H](O[C@@H]6O[C@H](CO)[C@H](O)[C@H](O[C@@H]7O[C@H](CO)[C@@H](O)[C@H](O)[C@H]7O)[C@H]6O)CC[C@]5(C)[C@H]4CC(=O)[C@]3(C)[C@H]1[C@@H]2C | inactive |  |  | 
C[C@@H]1CC[C@@]2(OC1)O[C@H]1C[C@H]3[C@@H]4CC[C@@H]5C[C@@H](O[C@@H]6O[C@H](CO)[C@H](O)[C@H](O[C@@H]7O[C@H](CO)[C@@H](O)[C@H](O)[C@H]7O)[C@H]6O)CC[C@]5(C)[C@H]4CC[C@]3(C)[C@H]1[C@@H]2C |  | 7 µg/mL (≈ 9.45 µM) | inactive | 
C[C@@H]1CC[C@@]2(OC1)O[C@H]1C[C@H]3[C@@H]4CC[C@@H]5C[C@@H](O[C@@H]6O[C@H](CO)[C@H](O[C@@H]7O[C@H](CO)[C@@H](O)[C@H](O)[C@H]7O[C@@H]7O[C@H](CO)[C@@H](O)[C@H](O)[C@H]7O)[C@H](O)[C@H]6O)[C@@H](O)C[C@]5(C)[C@H]4CC[C@]3(C)[C@H]1[C@@H]2C | inactive |  |  | 
CO[C@]1(CC[C@@H](C)CO[C@@H]2O[C@H](CO)[C@@H](O)[C@H](O)[C@H]2O)O[C@H]2C[C@H]3[C@@H]4CC[C@@H]5C[C@@H](O[C@@H]6O[C@H](CO)[C@@H](O[C@@H]7O[C@H](CO)[C@@H](O)[C@H](O)[C@H]7O)[C@H](O)[C@H]6O)CC[C@]5(C)[C@H]4CC[C@]3(C)[C@H]2[C@@H]1C | inactive |  |  | 
C[C@@H]1CC[C@@]2(OC1)O[C@H]1C[C@H]3[C@@H]4CC[C@@H]5C[C@@H](O[C@@H]6O[C@H](CO)[C@@H](O[C@@H]7O[C@H](CO)[C@@H](O)[C@H](O)[C@H]7O)[C@H](O)[C@H]6O)CC[C@]5(C)[C@H]4CC(=O)[C@]3(C)[C@H]1[C@@H]2C | inactive |  |  | 
C[C@@H]1CC[C@@]2(OC1)O[C@H]1C[C@H]3[C@@H]4CC[C@@H]5C[C@@H](O[C@@H]6O[C@H](CO)[C@@H](O[C@@H]7O[C@H](CO)[C@@H](O)[C@H](O)[C@H]7O)[C@H](O)[C@H]6O)[C@@H](O)C[C@]5(C)[C@H]4CC[C@]3(C)[C@H]1[C@@H]2C | inactive |  |  | 

Reference: ChEMBL document CHEMBL1154200, “Steroidal glycosides from Agave utahensis and their cytotoxic activity” (J Nat Prod, 2009)
